According to ChEMBL document CHEMBL4043184, “The design and synthesis of a novel compound of berberine and baicalein that inhibits the efficacy of lipid accumulation in 3T3-L1 adipocytes” (Bioorg Med Chem, 2017):
Activity calls are given as the source filed them. The calls are words filed in the database; no cut-off is given here.

Tests used:
3T3-L1 [1] = assay: Inhibition of lipid accumulation in mouse 3T3L1 cells at 2.5 to 5 uM incubated for 48 hrs by Oil Red O staining based spectrophotometry; format: functional, cell-based
Outline: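 Mature 3T3-L1 adipocytes (IBMX/DEX/insulin-differentiated, day 10) after 48 h treatment fixed in 10% buffered formalin 30 min, stained with diluted Oil Red O 1 h at room temperature, washed with 60% isopropanol, dye eluted with isopropanol, absorbance read at 510 nm; expressed as percent intracellular lipid.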

3T3-L1 [2] = assay: Suppression of lipogenesis associated gene expression in mouse 3T3L1 cells assessed as reduction in Scd1 mRNA expression at 2.5 and 5 uM incubated for 48 hrs by qPCR method; format: functional, cell-based
Outline: (§1)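 Mature 3T3-L1 adipocytes (confluent cells induced 3 days with 0.5 mmol/L IBMX, 1.0 µmol/L DEX, 10 mg/L insulin, then insulin 2 days, used ~day 10) treated 0, 2.5 or 5 µM for 48 h. Total RNA extracted, qPCR, normalized to β-actin; DMSO 0.1% controls; mean ± SD, three independent experiments.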

3T3-L1 [3] = assay: Effect on Hsl mRNA expression in mouse 3T3L1 cells at 2.5 and 5 uM incubated for 48 hrs by qPCR method; format: functional, cell-based; outline: as §1
3T3-L1 [4] = assay: Inhibition of triglyceride content in mouse 3T3L1 cells at 2.5 uM incubated for 48 hrs by triglyceride GPO-POD assay; format: functional; details: 3T3-L1, 48 h
Outline: (§2)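 Differentiated 3T3-L1 adipocytes treated 0, 2.5 or 5 µM for 48 h; lysates heated 70 °C for 10 min, centrifuged, supernatant mixed with GPO-POD working reagent 10 min at 37 °C, absorbance at 550 nm. TG normalized to BCA protein; 0.1% DMSO controls; mean ± SD of ≥3 experiments.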

3T3-L1 [5] = assay: Inhibition of triglyceride content in mouse 3T3L1 cells at 5 uM incubated for 48 hrs by triglyceride GPO-POD assay; format: functional; details: 3T3-L1, 48 h; outline: as §2
3T3-L1 [6] = assay: Suppression of lipogenesis associated gene expression in mouse 3T3L1 cells assessed as reduction in Fasn mRNA expression at 5 uM incubated for 48 hrs by qPCR method; format: functional, cell-based; outline: as §1
3T3-L1 [7] = assay: Induction of Atgl mRNA expression in mouse 3T3L1 cells at 2.5 and 5 uM incubated for 48 hrs by qPCR method; format: functional, cell-based; outline: as §1
3T3-L1 [8] = assay: Cytotoxicity against mouse 3T3L1 cells assessed as reduction in cell viability incubated for 48 hrs by CCK8 assay; format: cell-based; details: for IC50: Mus musculus, 3T3-L1, 48 h; for Activity: mouse, 3t3-l1, 48 h
Outline: (§3)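 3T3-L1 preadipocytes (maintained in DMEM/10% calf serum, 37 °C, 5% CO2) seeded 5×10^3 cells/well in 96-well plates, grown 24 h, then exposed to 1.25–80 µM for 48 h; controls 0.1% DMSO. CCK8 added for 2 h at 37 °C, absorbance at 450 nm. IC50 by logit method; n = 6 plates, ≥3 experiments.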

3T3-L1 [9] = assay: Cytotoxicity against mouse 3T3L1 cells assessed as reduction in cell viability at <5 uM incubated for 48 hrs by CCK8 assay; format: cell-based; details: 3t3-l1, 48 h; outline: as §3
3T3-L1 [10] = assay: Suppression of lipogenesis associated gene expression in mouse 3T3L1 cells assessed as reduction in Srebp-1c mRNA expression incubated for 48 hrs by qPCR method; format: functional, cell-based; outline: as §1
3T3-L1 [11] = assay: Induction of AMPK mRNA expression in mouse 3T3L1 cells at 5 uM incubated for 48 hrs by qPCR method; format: functional, cell-based; outline: as §1
3T3-L1 [12] = assay: Suppression of lipogenesis associated gene expression in mouse 3T3L1 cells assessed as reduction in Acc mRNA expression at 2.5 and 5 uM incubated for 48 hrs by qPCR method; format: functional, cell-based; outline: as §1
3T3-L1 [13] = assay: Cytotoxicity against mouse 3T3L1 cells assessed as reduction in cell viability at 1.25 to 5 uM incubated for 48 hrs by CCK8 assay; format: cell-based; details: 3t3-l1, 48 h; outline: as §3
3T3-L1 [14] = assay: Cytotoxicity against mouse 3T3L1 cells assessed as reduction in cell viability at >10 uM incubated for 48 hrs by CCK8 assay; format: cell-based; details: 3t3-l1, 48 h; outline: as §3
3T3-L1 [15] = assay: Cytotoxicity against mouse 3T3L1 cells assessed as reduction in cell viability at […] incubated for 48 hrs by CCK8 assay; format: cell-based; details: 3t3-l1, 48 h
3T3-L1 [16] = assay: Reduction in Hsl mRNA expression in mouse 3T3L1 cells at 2.5 uM incubated for 48 hrs by qPCR method; format: functional, cell-based; outline: as §1
3T3-L1 [17] = assay: Cytotoxicity against mouse 3T3L1 cells assessed as reduction in cell viability at 20 uM incubated for 48 hrs by CCK8 assay; format: cell-based; details: 3t3-l1, 48 h; outline: as §3

For COc1ccc2cc3[n+](cc2c1OCCCCCCOc1c(O)cc2oc(-c4ccccc4)cc(=O)c2c1O)CCc1cc2c(cc1-3)OCO2, the inhibition (3T3-L1 [1]) was “Active”, the inhibition (3T3-L1 [2]) was “Active” and the Activity (3T3-L1 [3]) was “inactive”. The inhibition at 2.5 µM (3T3-L1 [4]) was 27.3%, the inhibition at 5 µM (3T3-L1 [5]) was 37.4% and the inhibition (3T3-L1 [6]) was “Active”. For the same compound, the Activity (3T3-L1 [7]) was “Active”, the IC50 (3T3-L1 [8]) was 9.42 µM and the Activity (3T3-L1 [8]) was “Dose-dependent effect”. For the same compound, the Activity (3T3-L1 [9]) was “Non-Toxic”, the inhibition (3T3-L1 [10]) was “Dose-dependent effect” and the Activity (3T3-L1 [11]) was “Active”. For the same compound, the inhibition (3T3-L1 [12]) was “Active”.
For O=c1cc(-c2ccccc2)oc2cc(O)c(O)c(O)c12 [BAICALEIN], the inhibition (3T3-L1 [2]) was “Active”, the Activity (3T3-L1 [13]) was “Non-Toxic” and the inhibition (3T3-L1 [6]) was “Active”. For the same compound, the Activity (3T3-L1 [14]) was “Toxic”, the Activity (3T3-L1 [15]) was “Non-Toxic” and the Activity (3T3-L1 [7]) was “Active”. For the same compound, the IC50 (3T3-L1 [8]) was 29.8 µM, the Activity (3T3-L1 [8]) was “Dose-dependent effect” and the inhibition (3T3-L1 [10]) was “Dose-dependent effect”. The Activity (3T3-L1 [16]) was “Active” and the Activity (3T3-L1 [11]) was “Active”.
In the case of COc1ccc2cc3[n+](cc2c1OC)CCc1cc2c(cc1-3)OCO2 [BERBERINE], the inhibition (3T3-L1 [2]) is reported as “Active”, the inhibition (3T3-L1 [6]) is reported as “Active” and the Activity (3T3-L1 [17]) is reported as 45%. The Activity (3T3-L1 [7]) was “Active”, the IC50 (3T3-L1 [8]) was 21.8 µM and the Activity (3T3-L1 [8]) was “Dose-dependent effect”. For the same compound, the inhibition (3T3-L1 [10]) was “Dose-dependent effect” and the Activity (3T3-L1 [16]) was “Active”.
